Screens deposited in PubChem BioAssay by The Scripps Research Institute Molecular Screening Center.
Compounds with a hit are over-represented: about 2% of the library has one in this group of screens.
STAT1 blocker = reduces IFN-gamma driven STAT1 reporter signal. NIH 3T3 STAT1-luciferase reporter, luminescence. inhibition, % at 5.5 µM. hit rate 0.35% among 200,000. AID 920;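 active = inhibition above a set limit, the mean inhibition across all tested compounds plus 3 SD, cut at about 34% in these data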;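 also: 0% = IFN-gamma with DMSO and 100% = IFN-gamma with 300 µM nifuroxazide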
HSP90 inh = inhibitors of HSP90 luciferase refolding in rabbit reticulocyte lysate; luciferase refolding luminescence, 3 h; inhibition, % at 5.6 µM; hit rate 0.91% among 290,000;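 active = inhibition above the screen-wide mean plus 3 SD, computed separately per campaign, cut at about 16% in these data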;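 also: 0% = DMSO wells and 100% = 60 µM geldanamycin wells; inhibitors lower the luminescence because luciferase stays unfolded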
STAT3 blocker = STAT3 signaling inhibition. hit rate 0.89% among 190,000. AID 862. U3A cells, IL-6 STAT3-luciferase reporter, luminescence; host cell line lacks STAT1. inhibition, % at 5.5 µM;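 active = inhibition above the mean inhibition across all screened compounds plus 3 SD, cut at about 44% in these data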;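 also: 0% = DMSO only wells and 100% = 100 µM nifuroxazide control wells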
STAT3 act = STAT3 signaling activation; activation (% of control), % at 5.6 µM; hit rate 0.91% among 190,000; AID 871; U3A cells, IL-6 STAT3-luciferase reporter, luminescence; 100% = signal with IL-6 EC80 alone;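 active = activation above the screen-wide mean of compound activation plus 3 SD, cut at about 130% in these data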;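 also: 0% = background luminescence of wells with medium and substrate only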
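Material: human STAT1-deficient U3A cells with stable STAT3-luciferase reporter / Probe or stimulus: IL-6 stimulus at 33 ng/mL final / Schedule: 1 h compound pre-exposure, 6 h IL-6 stimulation, 37 °C / Technique: luminescence / Read-out basis: percent of IL-6-only median luminescence / Control set: IL-6-only high control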
The depositor's hits bear a star; x = not tested or not shown.

SMILES	STAT1 blocker	HSP90 inh	STAT3 blocker	STAT3 act
Cc1c(N=Nc2c(-c3ccc([N+](=O)[O-])cc3)[nH]n(C(N)=S)c2=O)cccc1[N+](=O)[O-]	20	3	77*	37
Cc1ccc(NC2=C/C(=N/S(=O)(=O)c3cccs3)c3ccccc3C2=O)cc1	-18	1	-34	126
COc1ccc(N2C(=O)C(C)(C)C2c2c(O)ccc3ccccc23)cc1 (configuration not stated)	x	17*	x	x
O=[N+]([O-])c1cccc(-c2csc(Nc3ccccc3)n2)c1	-49	1	-46	147*
COC(=O)/C(=C/c1c[nH]c2ccccc12)[N+](=O)[O-]	16	2	-32	134*
O=S(=O)([N-]c1nc2ccccc2nc1-n1cc[n+](Cc2ccccc2)c1)c1ccc(Br)cc1	x	7	x	x
O=C(NCc1cccc(Cl)c1)C1CCCN(c2ncnc3c2nc2n3CCCCC2)C1 (configuration not stated)	x	-9	x	x
Cc1cc(=S)[nH]c(=S)[nH]1	x	5	x	x
Cc1nn(C(C)C(=O)NCCc2cccs2)c(=O)c2nn(-c3ccccc3)c(C)c12 (configuration not stated)	x	2	x	x
O=C(NCc1ccc(Cl)cc1)N1CCc2ccccc2C1	x	-1	x	x
COc1ccc(C(=O)/C(=C/c2cccs2)c2nc3ccccc3o2)cc1	-11	17*	5	102
COC(=O)c1ccc2c(c1)C(=O)/C(=C/c1ccc(O)cc1)O2	-16	4	-1	99
O=C(c1ccc(COc2ccccc2Cl)o1)N1CCOCC1	x	-4	x	x
COc1ccccc1N1CCN(C(=O)CSc2ncccc2-c2nc3ccccc3[nH]2)CC1	5	22*	28	77
COc1ccc(CNC(=O)N2CCc3ccccc3C2)cc1Cl	x	16*	x	x
CCCNC(=O)C1CNc2ccccc2O1 (configuration not stated)	-7	-2	-34	134*
COc1cc(NC(=O)c2cc(CC(C)C)on2)c(OC)cc1Cl	-4	0	-43	136*
O=C(Nc1cc(C(F)(F)F)ccc1N1CCOCC1)c1ccc2ccccc2n1	-1	-2	-37	134*
c1ccc(SCc2nc3ccccc3s2)nc1	x	-3	x	x
Cc1ccc(N/C(N)=N/c2nc3c(c(=O)[nH]2)CCCC3)c(C)c1	-7	-2	8	102
Cc1ccc(-n2c(C)cc(/C=c3/sc4nc5ccccc5n4c3=O)c2C)cc1	43*	1	63*	50
O=C(O)c1ccc(N=Nc2c(O)[nH]c3ccc(Br)cc23)cc1	x	18*	x	x
COc1ccc(-c2cn3cc(Cl)ccc3n2)cc1OC	-30	9	-32	132
Cc1cccc(N2CCN(C(=O)c3ccc4nc(N5CCCCC5)sc4c3)CC2)c1C	x	11	x	x
CCc1nc2c(oc3ccccc32)c(=O)[nH]1	-9	-3	-4	107
SMILES	STAT1 blocker	HSP90 inh	STAT3 blocker	STAT3 act
Cc1sc2c(c1C)C(=O)NC(c1cccc(O)c1)N2 (configuration not stated)	-3	0	-52	144*
CC(C)(C=O)C1=CC(=O)c2ccccc2C1=O	14	8	-43	139*
COC(=O)CCNC(=O)c1nn(Cc2ccccc2)c(=O)c2ccccc12	x	4	x	x
COc1cccc(C(=O)Nc2nnc(-c3cccs3)s2)c1	-2	-2	58*	52
CC1Cc2ccccc2N1C(=O)C1CC(=O)N(c2ccccc2)C1 (configuration not stated)	x	5	x	x
O=C(O)CCN1C(=O)c2ccc(NC(=O)CCc3ccccc3)cc2C1=O	x	-2	x	x
COc1ccc(/C=N/N(C(C)=O)c2nc(-c3ccc(C)cc3)cs2)cc1	-2	3	17	88
O=c1nccc(N/N=C/c2ccccc2O)[nH]1	x	16*	x	x
N/C(=N\OC(=O)c1ccc(Cl)cc1Cl)c1ccccn1	89*	91*	86*	28
CCCCNc1nc(Nc2ccc(C)c(Cl)c2)c2cnn(C)c2n1	x	-3	x	x
O=C(N/N=C/C(Br)=C\c1ccccc1)c1n[nH]c2c1CCC2	-32	4	-50	142*
Cc1nc(NCc2ccco2)c2c(C)c(C)sc2n1	-72	2	-47	139*
CNC(=O)CSc1nnc(-c2cc3c(C)nn(-c4ccccc4)c3s2)n1C	2	-2	13	93
CNC(=S)Nc1ccc(-c2nc3ccc(C)cc3s2)cc1	4	1	47*	62
CN(C(=O)c1ccco1)c1nnc(C23CC4CC(CC(C4)C2)C3)s1	-44	0	-34	133*
CCN=c1scc(-c2ccccc2)n1/N=C/c1ccccn1	-76	12	45*	61
Cn1cccc1C(=O)C(=O)Nc1ccc(Cl)cc1	-22	8	31	77
CCOC(=O)c1cnn(-c2nc3c(C)cccc3s2)c1C(F)(F)F	-2	-1	-2	102
O=C(NCCOc1ccc(Cl)cc1)c1ccco1	x	-3	x	x
COc1ccc(NC(=O)CSc2ncnc3c2cnn3CCc2ccccc2)cc1	-2	-2	46*	67
CCOc1ccc(S(=O)(=O)Nc2cc(SCC(=O)O)c(O)c3ccccc23)cc1	x	4	x	x
CCOC(=O)c1c(NC(=O)CSc2c[nH]c3ccccc23)sc2c1CCCC2	-1	-3	-40	135*
O=C(c1cc2nc(-c3ccc(F)cc3)cc(C(F)(F)F)n2n1)N1CCCCC1c1cccnc1 (configuration not stated)	35*	4	57*	55
COc1cccc(NC(=O)Nc2cccc(C(=O)O)c2)c1	88*	77*	92*	23
O=c1[nH]c(Nc2ccc(F)cc2)cc2ccccc12	-9	16*	3	104
SMILES	STAT1 blocker	HSP90 inh	STAT3 blocker	STAT3 act
COc1cccc(N=c2oc3ccc(OC)cc3cc2-c2nc3ccccc3[nH]2)c1	-38	-1	-56	151*
N=c1sccn1CC(=O)Nc1cc(S(=O)(=O)N2CCCCC2)ccc1Cl	x	-1	x	x
CCOC(=O)C(Nc1ccc2ccccc2c1)C(=O)OCC	6	3	-41	136*
O=C(NCCc1ccc(F)cc1)c1cc(-c2ccncc2)nc2ccccc12	x	-4	x	x
CC(C(=O)Nc1ccc(Cl)cc1Cl)N1C(=O)NC2(CCCC2)C1=O (configuration not stated)	x	5	x	x
CC(C)C(=O)Nc1ccc2c(c1)nc(CCN1CCN(c3ccccn3)CC1)n2C	x	-5	x	x
COCCN1Cc2c(sc(C)c2C)N(C(=O)c2ccccc2)C1	-10	-4	-32	138*
CN(C)c1ccc(C(=O)N2CC(=O)N(CCc3ccccc3)C(=O)C2)cc1	1	-1	3	102
Cc1cccc(C)c1NS(=O)(=O)c1ccc(OCCNS(C)(=O)=O)cc1	6	0	16	95
Cc1nc(NC2=NCN(CCCN3CCOCC3)CN2)nc2c(C)cccc12	-10	-3	-86	183*
CCSCCOC(=O)C1=C(C)NC2=C(C(=O)CCC2)C1c1coc2ccccc2c1=O (configuration not stated)	5	2	-51	144*
COc1ccc(CC2=C(O)c3ccccc3C(=O)C2=O)cc1	x	0	x	x
Oc1c(C=NCc2ccccc2)sc2ccccc12	-48	24*	-2	103
Nn1c(COc2ccccc2F)nnc1SCC(=O)NC1CCCC1	x	-1	x	x
CC(=O)NCc1ccc(S(=O)(=O)N2CCCN(C)CC2)cc1	x	2	x	x
Cc1csc(NC(=O)c2ccc(OCC3CCCO3)cc2)n1 (configuration not stated)	60*	15	61*	51
